Compounds with a hit are over-represented: about 2.5% of the library has one in this group of screens.
SENP6 inh: blocks the human protease SENP6. 1.8% of 330,000 active. AID 2599. Q9GZR1. inhibition, % at 10 µM. Recombinant SENP6 catalytic domain, aminoluciferin luminescence;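 active = inhibition above about 50% at the single tested dose, limit read from the data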
SENP8 block-1: blocks human SENP8 cleavage of Nedd8 substrate; inhibition, % at 20 µM; recombinant SENP8, Nedd8 substrate fluorescence; AID 602440; Q96LD8; 0.64% of 360,000 active; in the data active = inhibition mostly above about 40%, no sharp cut-off; inactive = mostly below about 27%
Target sequence (Q96LD8 whole entry, looked up): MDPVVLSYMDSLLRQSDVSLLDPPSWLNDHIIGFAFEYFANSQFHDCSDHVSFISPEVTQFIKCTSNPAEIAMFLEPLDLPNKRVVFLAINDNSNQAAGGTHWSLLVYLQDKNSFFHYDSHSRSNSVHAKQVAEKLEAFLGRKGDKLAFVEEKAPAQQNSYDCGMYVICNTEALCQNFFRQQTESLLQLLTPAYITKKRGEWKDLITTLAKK
SENP8 block-2: inhibitors of human SENP8 protease | inhibition, % at 10 µM | purified SENP8, Z-RLRGG-aminoluciferin cleavage, luminescence | Q96LD8 | 1.2% of 330,000 active | AID 2540; in the data active = inhibition above about 50%
SENP7 inh: blocks the human protease SENP7. Q9BQF6. recombinant SENP7, Z-RLRGG-aminoluciferin luminescence, 40 min. inhibition, % at 5 µM. 1.5% of 330,000 active;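 active = inhibition above about 50% at the single test dose, limit read from the data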
SENP1 inh: SENP1 (human) catalytic domain inhibition. Q9P0U3. recombinant SENP1 catalytic domain, CyPet-SUMO1-YPet FRET cleavage. inhibition, % at 10 µM. 0.21% of 360,000 active. AID 624204;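 active = inhibition at least 30% at 10 µM, raw YFP signal under a set limit, fluorescence ratio 0.5 to 1.5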
Target sequence (Q9P0U3 419-644 limits assumed): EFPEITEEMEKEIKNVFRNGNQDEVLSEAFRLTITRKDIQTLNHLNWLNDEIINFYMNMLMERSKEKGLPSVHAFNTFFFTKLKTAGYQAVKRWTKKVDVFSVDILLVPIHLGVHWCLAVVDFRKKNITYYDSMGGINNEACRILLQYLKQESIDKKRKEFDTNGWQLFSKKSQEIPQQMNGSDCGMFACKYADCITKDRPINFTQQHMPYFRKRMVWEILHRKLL
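System: Recombinant human SENP1 catalytic domain, His6-tagged | Incubation: Enzyme reaction for 50 min at room temperature, dark | Medium: Tris pH 8 with BME, BSA, NP40 and catalase | Also added: 25 nM SUMO1 FRET substrate | Compound: 10 µM single point, 0.5% DMSO | Measured by: FRET fluorescence in CFP and YFP emission channels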
SENP8 confirm: confirmation of human SENP8 protease inhibitors | inhibition, % at 12.5 µM | Recombinant SENP8, Z-RLRGG-aminoluciferin luminescence, 60 min | AID 488912 | shares compounds with SENP7 inh | 40% of 6,200 active;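 active = mean inhibition across replicates above about 50%, limit read from the data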
SENP6 confirm: human SENP6 inhibition, confirmed; shares compounds with SENP7 inh; recombinant SENP6, Z-RLRGG-aminoluciferin luminescence; inhibition, % at 12.5 µM; 58% of 6,200 active; AID 488915
SENP7 confirm: confirmation of human SENP7 protease inhibitors. recombinant SENP7, Z-RLRGG-aminoluciferin luminescence, 40 min. AID 488917. shares compounds with SENP7 inh. inhibition, % at 12.5 µM. 69% of 6,200 active
Casp3 SENP sel: inhibits human caspase-3 in SENP selectivity test. purified caspase-3, Z-DEVD-aminoluciferin luminescence, 60 min. 60% of 6,200 active. inhibition, % at 12.5 µM. shares compounds with SENP7 inh;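 active = mean inhibition above about 50%, limit read from the data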
Luc interf: luminescence interference (SENP counter-screen); shares compounds with SENP7 inh; Pre-incubated SENP8/Z-RLRGG-aminoluciferin, luciferase luminescence interference; inhibition, % at 12.5 µM; 39% of 6,200 active;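 active = mean inhibition above about 50% when retested at one dose, limit read from the data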
Of the large screens only hits and unclear results are named; the others gave an inactive call (follow-up assays come after a bar, where shown).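 The calls were made as follows, unless noted: active = mean inhibition above about 50% in the one-dose retest (limit read from the data); inactive = the rest.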

Cc1ccc(NC(=O)COC(=O)C2CC(=O)N(Cc3ccccc3)C2)cc1F (centres undefined)	none
O=C(O)c1ccc(N/N=C/c2ccc(C(F)(F)F)cc2)cc1	SENP6 inh 101, SENP8 block-2 96, SENP7 inh 98 | SENP8 confirm 99 | SENP6 confirm 99 | SENP7 confirm 102 | Casp3 SENP sel 94 | Luc interf 98
CSc1nnc(NC(=O)c2ccc(S(=O)(=O)N(C)C)cc2)s1	SENP7 inh 51 | SENP8 confirm inactive | SENP6 confirm inactive | SENP7 confirm inactive | Casp3 SENP sel inactive | Luc interf inactive
NNc1nc(-c2ccccc2)nc2sc3c(c12)CCCC3	SENP6 inh 79, SENP8 block-2 66, SENP7 inh 80 | SENP8 confirm inactive | SENP6 confirm inactive | SENP7 confirm inactive | Casp3 SENP sel inactive | Luc interf inactive
CCOc1ccc(Br)cc1S(=O)(=O)NCC(c1ccc(OC)cc1)N1CCOCC1 (centres undefined)	none (no result: SENP6 inh, SENP8 block-2, SENP7 inh)
CCSc1nnc(NC(=O)c2cccs2)s1	none
COc1ncccc1-c1nnn(-c2ccc(Cl)c(Cl)c2)n1	none
O=C(Nc1ccccc1C(=O)O)c1cccc(C(=O)Nc2ccccc2C(=O)O)c1	SENP6 inh 80, SENP8 block-2 71 | SENP8 confirm 87 | SENP6 confirm 86 | SENP7 confirm 98 | Casp3 SENP sel 88 | Luc interf 70
COc1ccc(C2(C(=O)NCCCN3CCOCC3)CCOCC2)cc1	none
COc1ccc2c(c1)CCc1c-2n[nH]c1C(=O)NCCC(C)C	SENP8 block-2 56, SENP7 inh 60 | SENP8 confirm inactive | SENP6 confirm 54 | SENP7 confirm 85 | Casp3 SENP sel 52 | Luc interf inactive
O=C(Nc1nc2ccccc2[nH]1)c1ccc(F)cc1	SENP6 inh 94.4, SENP8 block-2 78.7, SENP7 inh 92.6 | SENP8 confirm 77.9 | SENP6 confirm 83.6 | SENP7 confirm 98.5 | Casp3 SENP sel 93.8 | Luc interf 51.6
O=C(O)c1ccccc1N=Nc1c(O)[nH]c2ccc([N+](=O)[O-])cc12	SENP6 inh 99.3, SENP8 block-2 94.9, SENP7 inh 93.5 | SENP8 confirm 97.5 | SENP6 confirm 98.0 | SENP7 confirm 101.1 | Casp3 SENP sel 94.0 | Luc interf inactive
COc1ccc(CNC(=O)CCNS(=O)(=O)c2cc(Br)cnc2N)cc1	none
CCN(CC)S(=O)(=O)c1ccc(N=NC2=C(O)CCCC2=O)cc1	none
CC(C)(C)OC(=O)NCCCCCNC(=O)c1[nH]cnc1C(=O)Nc1ccon1	none
CC(=O)Nc1ccc(-c2nnn(CC(=O)c3ccc(F)cc3)n2)cc1Cl	SENP6 inh 82 | SENP8 confirm inactive | SENP6 confirm inactive | SENP7 confirm inactive | Casp3 SENP sel inactive | Luc interf inactive
O=C(Nc1ccccc1)c1ccc(-c2ccccc2Cl)o1	SENP6 inh 66, SENP7 inh 60 | SENP8 confirm inactive | SENP6 confirm inactive | SENP7 confirm 82 | Casp3 SENP sel inactive | Luc interf inactive
CCN(CC)S(=O)(=O)c1ccc(=O)n(CC(=O)N2CCCc3cc(C)ccc32)c1	none
O=C(NCCN1CCNC1=O)C1CCC(=O)N(Cc2cccc(C(F)(F)F)c2)C1 (centres undefined)	none
Cc1noc(NS(=O)(=O)c2ccc(N/C=C\C(=O)c3ccc(Br)cc3)cc2)c1C	none
COc1ccc2nc(NC(=O)C(NS(=O)(=O)c3cccs3)C(C)C)sc2c1 (centres undefined)	none
Cc1cc(NCCCn2ccnc2)n2ncc(-c3ccccc3)c2n1	SENP6 inh 67, SENP7 inh 55 | SENP8 confirm 53 | SENP6 confirm 52 | SENP7 confirm 82 | Casp3 SENP sel 60 | Luc interf inactive
O=C(O)c1ccccc1CSc1nc2ccccc2[nH]1	SENP6 inh 70 | SENP8 confirm 72 | SENP6 confirm 70 | SENP7 confirm 87 | Casp3 SENP sel 88 | Luc interf 76
